Measured values published in ChEMBL document CHEMBL1124197, “3-[1-(2-Benzoxazolyl)hydrazino]propanenitrile derivatives: inhibitors of immune complex induced inflammation” (1988).
Calls of active or inactive are those of the source. The calls are words filed in the database; no cut-off is given here.

Columns and labels:
Rattus norvegicus [1] = species on record: Rattus norvegicus; experiment: Effective dose required for 40% inhibition of rat dermal reverse passive Arthus reaction (RPAR); type: functional
Outline: (§1)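 Fasted male rats received BSA intravenously and about 1 h later a challenge of rabbit anti-BSA given intradermally. Compound was dosed orally 30 min before the challenge. Rats were killed 4 h later and dermal lesion size was measured. ED40 with 95% confidence limits came from least-squares regression.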

Rattus norvegicus [2] = experiment: In vivo inhibition of rat dermal passive revers arthus reaction following p.o. administration; Inactive.; type: functional, organism-based
Rattus norvegicus [3] = species on record: Rattus norvegicus; experiment: Inhibition of pleural reverse passive Arthus reactions (exudate white blood cells (WBC)); type: functional
Outline: (§2)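 Fasted male rats were given BSA intravenously, then about 1 h later rabbit anti-BSA intrapleurally. Oral dosing was 30 min before the challenge. After 4 h the rats were killed and pleural exudate fluid volume and white blood cell accumulation were determined. ED50 with 95% confidence limits came from least-squares regression.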

Rattus norvegicus [4] = species on record: Rattus norvegicus; experiment: Inhibition of pleural reverse passive Arthus reactions (RPAR) in rat (exudate volume); type: functional; outline: as §2
Rattus norvegicus [5] = species on record: Rattus norvegicus; experiment: Effect in rat pleural Carrageenan test (exudate volume); type: functional
Rattus norvegicus [6] = species on record: Rattus norvegicus; experiment: Effect in rat pleural Carrageenan test (exudate white blood cells (WBC)); type: functional
Rattus norvegicus [7] = experiment: Effect in rat pleural Carrageenan test (exudate white blood cells (WBC)); No significant effect at 28 umol/kg (Not active); type: functional, organism-based
Rattus norvegicus [8] = experiment: Inhibition of pleural reverse passive Arthus reactions (exudate white blood cells (WBC)); No significant inhibition at 56 umol/kg (Inactive); type: functional, organism-based; outline: as §2
Rattus norvegicus [9] = experiment: Effective dose of compound for 40% inhibition of rat dermal reverse passive Arthus reaction (RPAR) on peroral administration; No significant inhibition at 56 umol/kg (Inactive); type: functional, organism-based; outline: as §1
Rattus norvegicus [10] = experiment: Inhibition of pleural reverse passive Arthus reactions (RPAR) in rat (exudate volume); No significant inhibition at 56 umol/kg (Inactive); type: functional, organism-based; outline: as §2

## Cc1cc2oc(N(N)CCC#N)nc2c(C)c1C
Rattus norvegicus [1]
  ED40: 139 µM/kg

## N#CCCN(N)c1nc2ccccc2s1
Rattus norvegicus [1]
  ED40: 128 µM/kg

## Cc1cccc2nc(N(N)CCC#N)oc12
Rattus norvegicus [1]
  ED40: 250 µM/kg

## COCCN(N)c1nc2cc(C(F)(F)F)ccc2o1
Rattus norvegicus [1]
  ED40: 47 µM/kg

## [2H]C([2H])(C#N)CN(N)c1nc2ccccc2o1
Rattus norvegicus [1]
  ED40: 255 µM/kg

## N#CCCN(N)c1nc2cc3ccccc3cc2o1
Rattus norvegicus [1]
  ED40: 306 µM/kg

## COCCN(N)c1nc2cc(OC)ccc2o1
Rattus norvegicus [1]
  ED40: 43 µM/kg

## N#CCCN(N)c1nc2cc(Oc3ccccc3)ccc2o1
Rattus norvegicus [2]
  ED40: inactive

## N#CCCN(N)c1nc2cccc(Cl)c2o1
Rattus norvegicus [1]
  ED40: 275 µM/kg

## NN(CCN1CCOCC1)c1nc2ccccc2o1
Rattus norvegicus [1]
  ED40: 825 µM/kg

## COC(=O)CCN(N)c1nc2ccccc2o1
Rattus norvegicus [1]
  ED40: 1208 µM/kg

## CCc1ccc2oc(N(N)CCC#N)nc2c1
Rattus norvegicus [1]
  ED40: 330 µM/kg

## N#CCCN(NC=O)c1nc2cc(C(F)(F)F)ccc2o1
Rattus norvegicus [1]
  ED40: 87 µM/kg

## N#CCCN(NC(N)=O)c1nc2ccccc2o1
Rattus norvegicus [2]
  ED40: inactive

## CC(=O)NN(CCC#N)c1nc2ccccc2o1
Rattus norvegicus [1]
  ED40: 402 µM/kg

## Cc1ccc2nc(N(N)CCC#N)oc2c1
Rattus norvegicus [1]
  ED40: 216 µM/kg

## N#CCCN(N)c1nccs1
Rattus norvegicus [1]
  ED40: 390 µM/kg

## NN(CCCO)c1nc2ccccc2o1
Rattus norvegicus [1]
  ED40: 576 µM/kg

## CCNN(CCC#N)c1nc2ccccc2o1
Rattus norvegicus [1]
  ED40: 196 µM/kg

## CC(C)(C)c1ccc2oc(N(N)CCC#N)nc2c1
Rattus norvegicus [1]
  ED40: 345 µM/kg

## CCN(CC)CCN(N)c1nc2ccccc2o1
Rattus norvegicus [1]
  ED40: 611 µM/kg

## NN(CC[S+]([O-])c1ccccc1)c1nc2ccccc2o1 (stereo not given)
Rattus norvegicus [1]
  ED40: 719 µM/kg

## CN(C)S(=O)(=O)n1c(N(N)CCC#N)nc2ccccc21
Rattus norvegicus [2]
  ED40: inactive

## CCCN(N)c1nc2ccccc2o1
Rattus norvegicus [1]
  ED40: 400 µM/kg

## Cc1cc(C)c2oc(N(N)CCC#N)nc2c1
Rattus norvegicus [1]
  ED40: 161 µM/kg

## N#CCCN(N)c1nc(-c2ccccc2)co1
Rattus norvegicus [1]
  ED40: 119 µM/kg

## COc1cc2nc(N(N)CCC#N)oc2cc1OC
Rattus norvegicus [1]
  ED40: 650 µM/kg

## Cc1ccc2oc(N(N)CCC#N)nc2c1
Rattus norvegicus [3]
  ED50: 175 µmol/kg
Rattus norvegicus [4]
  ED50: 148 µmol/kg
Rattus norvegicus [1]
  ED40: 83 µM/kg

## COCCN(N)c1nc2ccccc2o1
Rattus norvegicus [1]
  ED40: 300 µM/kg

## NN(CCSc1ccccc1)c1nc2ccccc2o1
Rattus norvegicus [2]
  ED40: inactive

## NN(CCc1ccccn1)c1nc2ccccc2o1
Rattus norvegicus [1]
  ED40: 258 µM/kg

## C/N=C(\S)NN(CCC#N)c1nc2ccccc2o1
Rattus norvegicus [2]
  ED40: inactive

## CC(C#N)CN(N)c1nc2ccccc2o1 (stereo not given)
Rattus norvegicus [1]
  ED40: 210 µM/kg

## COCCN(N)c1nc2cc(C#N)ccc2o1
Rattus norvegicus [1]
  ED40: 181 µM/kg

## NN(CCC(=O)O)c1nc2ccccc2o1
Rattus norvegicus [2]
  ED40: inactive

## C[C@]12CCC(=O)C=C1CC[C@@H]1[C@@H]2[C@@H](O)C[C@@]2(C)[C@H]1CC[C@]2(O)C(=O)CO [HYDROCORTISONE]
Rattus norvegicus [3]
  ED50: 50 µmol/kg
Rattus norvegicus [5]
  ED50: 12 µmol/kg
Rattus norvegicus [6]
  ED50: 9 µmol/kg
Rattus norvegicus [4]
  ED50: 38 µmol/kg
Rattus norvegicus [1]
  ED40: 33 µM/kg

## Cc1cc2nc(N(N)CCC#N)oc2cc1C
Rattus norvegicus [1]
  ED40: 413 µM/kg

## Cc1cccc2oc(N(N)CCC#N)nc12
Rattus norvegicus [1]
  ED40: 356 µM/kg

## N#CCCN(N)c1nc2ccccc2o1
Rattus norvegicus [3]
  ED50: 243 µmol/kg
Rattus norvegicus [5]
  ED50: 105 µmol/kg
Rattus norvegicus [6]
  ED50: 171 µmol/kg
Rattus norvegicus [4]
  ED50: 238 µmol/kg
Rattus norvegicus [1]
  ED40: 84 µM/kg

## N#CCCN(N)C1=Nc2ccccc2C1
Rattus norvegicus [1]
  ED40: 265 µM/kg

## N#CCCSc1nc2ccccc2o1
Rattus norvegicus [1]
  ED40: 1268 µM/kg

## NN(CCOc1ccc(F)cc1)c1nc2ccccc2o1
Rattus norvegicus [1]
  ED40: 800 µM/kg

## N#CCCNc1nc2ccccc2o1
Rattus norvegicus [1]
  ED40: 1302 µM/kg

## N#CCCN(N)c1nc2cc(-c3ccccc3)ccc2o1
Rattus norvegicus [2]
  ED40: inactive

## N#CCCN(NC=O)c1nc2ccccc2o1
Rattus norvegicus [1]
  ED40: 142 µM/kg

## N#CCCN(N)c1nc2cc(C(F)(F)F)ccc2o1
Rattus norvegicus [3]
  ED50: 92 µmol/kg
Rattus norvegicus [4]
  ED50: 70 µmol/kg
Rattus norvegicus [1]
  ED40: 26 µM/kg

## N#CCCN(N)C1=NS(=O)(=O)c2ccccc21
Rattus norvegicus [1]
  ED40: 643 µM/kg

## N#CCCC(N)c1nc2ccccc2o1 (stereo not given)
Rattus norvegicus [2]
  ED40: inactive

## N#CCCN(N)c1ncc(-c2ccccc2)cn1
Rattus norvegicus [1]
  ED40: 121 µM/kg

## CCOCCN(N)c1nc2cc(OC)ccc2o1
Rattus norvegicus [1]
  ED40: 149 µM/kg

## C=NN(CCC#N)c1nc2ccccc2o1
Rattus norvegicus [1]
  ED40: 845 µM/kg

## COC(=O)NN(CCC#N)c1nc2ccccc2o1
Rattus norvegicus [1]
  ED40: 695 µM/kg

## CNC(=O)NN(CCC#N)c1nc2ccccc2o1
Rattus norvegicus [2]
  ED40: inactive

## N#CCCN(N)c1nc2cc(F)ccc2o1
Rattus norvegicus [1]
  ED40: 141 µM/kg

## COC(=O)N(CCC#N)c1nc2ccccc2o1
Rattus norvegicus [2]
  ED40: inactive

## CSCCN(N)c1nc2ccccc2o1
Rattus norvegicus [1]
  ED40: 913 µM/kg

## Cn1c(N(N)CCC#N)nc2ccccc21
Rattus norvegicus [1]
  ED40: 349 µM/kg

## N#CCCN(N)c1ccc(-c2ccccc2)nn1
Rattus norvegicus [1]
  ED40: 672 µM/kg

## N#CCCN(C=O)c1nc2ccccc2o1
Rattus norvegicus [2]
  ED40: inactive

## NN(CCS(=O)(=O)c1ccccc1)c1nc2ccccc2o1
Rattus norvegicus [2]
  ED40: inactive

## N#CCCN(N)c1nc2c(ccc3ccccc32)o1
Rattus norvegicus [1]
  ED40: 346 µM/kg

## N#CCCN(N)c1nc2cc(Cl)ccc2o1
Rattus norvegicus [1]
  ED40: 177 µM/kg

## C#CCCN(N)c1nc2ccccc2o1
Rattus norvegicus [1]
  ED40: 348 µM/kg

## Cc1coc(N(N)CCC#N)n1
Rattus norvegicus [1]
  ED40: 705 µM/kg

## Cc1cc(N(N)CCC#N)c2ccccc2n1
Rattus norvegicus [1]
  ED40: 177 µM/kg

## Cc1cc(C)c2oc(N(N)CCC#N)nc2c1C
Rattus norvegicus [1]
  ED40: 115 µM/kg

## COCCN(N)c1nc2cc(Cl)ccc2o1
Rattus norvegicus [1]
  ED40: 136 µM/kg

## NC(=O)CCN(N)c1nc2ccccc2o1
Rattus norvegicus [1]
  ED40: 1009 µM/kg

## NN(CCO)c1nc2ccccc2o1
Rattus norvegicus [1]
  ED40: 1247 µM/kg

## NN(CCOc1ccccc1)c1nc2ccccc2o1
Rattus norvegicus [1]
  ED40: 457 µM/kg

## CC(=O)N(CCC#N)c1nc2ccccc2o1
Rattus norvegicus [2]
  ED40: inactive

## N#CCC(=O)N(N)c1nc2ccccc2o1
Rattus norvegicus [2]
  ED40: inactive

## NN(CCc1ccccc1)c1nc2ccccc2o1
Rattus norvegicus [1]
  ED40: 962 µM/kg

## Cc1nc(N(N)CCC#N)oc1C
Rattus norvegicus [1]
  ED40: 519 µM/kg

## CS(=O)(=O)c1ccc2oc(N(N)CCC#N)nc2c1
Rattus norvegicus [1]
  ED40: 407 µM/kg

## CCOC(=O)c1ccc2oc(N(N)CCC#N)nc2c1
Rattus norvegicus [2]
  ED40: inactive

## N#CCCN(N)C1Cc2ccccc2C1
Rattus norvegicus [1]
  ED40: 565 µM/kg

## CSc1cc(C(C)(C)C)cc2nc(N(N)CCC#N)oc12
Rattus norvegicus [1]
  ED40: 801 µM/kg

## COc1ccc2oc(N(CCC#N)NC=O)nc2c1
Rattus norvegicus [1]
  ED40: 200 µM/kg

## C/C=N\N(CCC#N)c1nc2ccccc2o1
Rattus norvegicus [1]
  ED40: 625 µM/kg

## CSc1ccc2oc(N(N)CCC#N)nc2c1
Rattus norvegicus [1]
  ED40: 399 µM/kg

## N#CCCN(N)c1nc2cc(C#N)ccc2o1
Rattus norvegicus [1]
  ED40: 66 µM/kg

## Cc1cc2oc(N(N)CCC#N)nc2cc1Cl
Rattus norvegicus [1]
  ED40: 36 µM/kg

## COc1ccc2nc(N(N)CCC#N)oc2c1
Rattus norvegicus [1]
  ED40: 388 µM/kg

## N#CCCN(NC(=O)NC1CCCCC1)c1nc2ccccc2o1
Rattus norvegicus [2]
  ED40: inactive

## CNN(CCC#N)c1nc2ccccc2o1
Rattus norvegicus [1]
  ED40: 250 µM/kg

## COc1ccc2oc(N(N)CCC#N)nc2c1
Rattus norvegicus [3]
  ED50: 116 µmol/kg
Rattus norvegicus [4]
  ED50: 155 µmol/kg
Rattus norvegicus [1]
  ED40: 59 µM/kg

## Cc1ccc2oc(N(CCC#N)NC=O)nc2c1
Rattus norvegicus [1]
  ED40: 168 µM/kg

## COCCN(N)c1nc2cc(C)ccc2o1
Rattus norvegicus [1]
  ED40: 127 µM/kg

## CC(C)S(=O)(=O)n1c(N(N)CCC#N)nc2ccccc21
Rattus norvegicus [2]
  ED40: inactive

## N#CCCN(N)c1ncco1
Rattus norvegicus [1]
  ED40: 360 µM/kg

## C[S+]([O-])c1ccc2oc(N(N)CCC#N)nc2c1 (stereo not given)
Rattus norvegicus [1]
  ED40: 607 µM/kg

## N#CCCN(N)c1cnccn1
Rattus norvegicus [1]
  ED40: 760 µM/kg

## CS(=O)(=O)CCN(N)c1nc2ccccc2o1
Rattus norvegicus [1]
  ED40: 278 µM/kg

## CCN(N)c1nc2ccccc2o1
Rattus norvegicus [1]
  ED40: 254 µM/kg

## N#CCCN(N)c1nc(-c2ccccc2)c(-c2ccccc2)o1
Rattus norvegicus [1]
  ED40: 332 µM/kg

## CS(=O)(=O)NN(CCC#N)c1nc2ccccc2o1
Rattus norvegicus [2]
  ED40: inactive

## COc1ccc2c(c1)c(CC(=O)O)c(C)n2C(=O)c1ccc(Cl)cc1 [INDOMETHACIN]
Rattus norvegicus [7]
  ED50: inactive
Rattus norvegicus [5]
  ED50: 1.1 µmol/kg
Rattus norvegicus [8]
  ED50: inactive
Rattus norvegicus [9]
  ED40: inactive
Rattus norvegicus [10]
  ED50: inactive

## N#CCCN(N)c1nc2cc(OCc3ccccc3)ccc2o1
Rattus norvegicus [2]
  ED40: inactive

## N#CCCN(N)c1nc2cc(C(=O)c3ccccc3)ccc2o1
Rattus norvegicus [2]
  ED40: inactive

## Cc1cc(Cl)cc2nc(N(N)CCC#N)oc12
Rattus norvegicus [1]
  ED40: 191 µM/kg

## CC(CC#N)N(N)c1nc2ccccc2o1 (stereo not given)
Rattus norvegicus [1]
  ED40: 245 µM/kg
